{"source": "ChEMBL document CHEMBL1269008", "about": "“Electron density guided fragment-based lead discovery of ketohexokinase inhibitors” (J Med Chem, 2010)", "key": {"[1]": {"assay": "Inhibition of PKA at 10 uM", "in_short": "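Commercial panel of 200 protein kinases, with compound at 10 μM and ATP at 10 μM. Percent inhibition is from a single concentration.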"}, "[2]": {"assay": "Aqueous solubility of the compound in phosphate buffered saline at pH 7.4", "type": "physicochemical"}, "[3]": {"assay": "Metabolic stability in rat liver microsomes after 10 mins", "type": "ADME, Microsome", "conditions": "read-out: Stability"}, "[4]": {"assay": "Permeability from apical to basolateral side of human Caco-2 cells", "type": "ADME, cell-based", "in_short": "(§1)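 Caco-2 monolayers cultured 21 days on Transwells. Compound at 10 μM in HBSS with 25 mM HEPES pH 7.4, added to the apical or basolateral side. Lucifer Yellow in donor buffer checked monolayer integrity. After 1 h at 37 °C, both chambers were sampled into acetonitrile with internal standard and measured by LC-MS/MS to calculate Papp.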"}, "[5]": {"assay": "Aqueous solubility of the compound in phosphate buffered saline at pH 2", "type": "physicochemical"}, "[6]": {"target": "T1, Cytochrome P450 1A2 (Homo sapiens, UniProt P05177)", "T1 sequence (P05177 whole entry)": "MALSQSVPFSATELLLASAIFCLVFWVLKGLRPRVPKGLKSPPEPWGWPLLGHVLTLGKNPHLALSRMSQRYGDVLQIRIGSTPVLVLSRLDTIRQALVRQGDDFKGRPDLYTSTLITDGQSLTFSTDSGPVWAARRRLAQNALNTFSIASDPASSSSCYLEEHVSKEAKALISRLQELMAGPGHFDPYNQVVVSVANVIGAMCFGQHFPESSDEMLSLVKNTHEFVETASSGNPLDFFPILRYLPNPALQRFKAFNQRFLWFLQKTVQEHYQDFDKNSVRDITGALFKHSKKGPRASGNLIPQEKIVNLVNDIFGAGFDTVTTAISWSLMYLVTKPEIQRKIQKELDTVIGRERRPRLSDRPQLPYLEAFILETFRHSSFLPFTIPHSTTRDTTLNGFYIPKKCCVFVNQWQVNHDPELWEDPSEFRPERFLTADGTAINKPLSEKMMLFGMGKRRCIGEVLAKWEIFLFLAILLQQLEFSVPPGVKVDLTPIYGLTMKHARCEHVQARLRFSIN", "assay": "Inhibition of human recombinant CYP1A2", "type": "ADME"}, "[7]": {"target": "Cytochrome P450 2C19 (Homo sapiens, UniProt P33261)", "sequence (P33261 whole entry)": "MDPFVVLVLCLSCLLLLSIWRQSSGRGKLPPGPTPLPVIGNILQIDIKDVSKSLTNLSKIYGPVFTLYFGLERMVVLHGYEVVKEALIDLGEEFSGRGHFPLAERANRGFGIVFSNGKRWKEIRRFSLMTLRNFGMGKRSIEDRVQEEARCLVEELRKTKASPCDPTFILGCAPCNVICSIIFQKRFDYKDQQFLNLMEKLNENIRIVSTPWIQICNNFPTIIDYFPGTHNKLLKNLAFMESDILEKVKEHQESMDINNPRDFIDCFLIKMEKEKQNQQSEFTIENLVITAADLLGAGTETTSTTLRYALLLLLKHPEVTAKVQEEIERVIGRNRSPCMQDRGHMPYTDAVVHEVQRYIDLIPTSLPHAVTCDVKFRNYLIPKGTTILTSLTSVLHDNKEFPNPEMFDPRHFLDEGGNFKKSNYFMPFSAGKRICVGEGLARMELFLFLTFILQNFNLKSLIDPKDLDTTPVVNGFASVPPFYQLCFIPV", "assay": "Inhibition of human recombinant CYP2C19", "type": "ADME"}, "[8]": {"assay": "Oral bioavailability in Sprague-Dawley rat at 10 mg/kg", "type": "ADME, organism-based", "conditions": "in vivo", "in_short": "(§2)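 Male SPF Sprague-Dawley rats (~250 g), n=4. HCl salt dissolved in 20% HPBCD, adjusted to pH 4.5 with NaOH. 10 mg/kg by gastric intubation. Blood sampled at 0.5, 1, 2, 4, 8 and 24 h. Parameters derived from each animal's plasma concentration-time profile by limited PK analysis.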"}, "[9]": {"target": "5-hydroxytryptamine receptor 2B (Homo sapiens) (UniProt P41595)", "sequence (P41595 whole entry)": "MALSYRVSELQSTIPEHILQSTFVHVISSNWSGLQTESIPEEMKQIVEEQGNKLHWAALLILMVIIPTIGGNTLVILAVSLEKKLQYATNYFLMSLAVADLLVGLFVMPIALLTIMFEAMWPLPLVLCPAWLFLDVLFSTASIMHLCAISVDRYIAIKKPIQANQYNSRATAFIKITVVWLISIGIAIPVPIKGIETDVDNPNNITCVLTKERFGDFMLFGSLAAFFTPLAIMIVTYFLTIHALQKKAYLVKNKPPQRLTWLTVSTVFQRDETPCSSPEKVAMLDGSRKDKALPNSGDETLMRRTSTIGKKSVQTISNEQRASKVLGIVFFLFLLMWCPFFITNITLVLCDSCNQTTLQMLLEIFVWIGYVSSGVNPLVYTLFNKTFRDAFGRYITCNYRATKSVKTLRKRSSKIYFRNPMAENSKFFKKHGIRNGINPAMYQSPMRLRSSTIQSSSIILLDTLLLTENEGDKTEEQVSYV", "assay": "Inhibition of 5HT2B at 10 uM"}, "[10]": {"target": "Cytochrome P450 2D6 (Homo sapiens, UniProt P10635)", "sequence (P10635 whole entry)": "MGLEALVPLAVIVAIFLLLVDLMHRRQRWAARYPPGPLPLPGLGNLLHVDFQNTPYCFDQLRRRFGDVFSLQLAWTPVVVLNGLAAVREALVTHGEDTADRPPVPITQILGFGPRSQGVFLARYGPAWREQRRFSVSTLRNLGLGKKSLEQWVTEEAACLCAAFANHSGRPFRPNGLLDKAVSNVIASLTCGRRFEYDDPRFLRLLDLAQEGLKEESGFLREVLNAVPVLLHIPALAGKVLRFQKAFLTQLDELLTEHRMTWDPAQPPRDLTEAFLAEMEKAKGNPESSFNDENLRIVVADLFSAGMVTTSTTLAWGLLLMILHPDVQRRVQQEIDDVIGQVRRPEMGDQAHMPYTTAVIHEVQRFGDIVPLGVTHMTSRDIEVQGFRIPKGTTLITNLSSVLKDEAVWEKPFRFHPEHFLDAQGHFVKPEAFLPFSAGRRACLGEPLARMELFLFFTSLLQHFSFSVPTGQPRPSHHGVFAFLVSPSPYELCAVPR", "assay": "Inhibition of human recombinant CYP2D6", "type": "ADME"}, "[11]": {"assay": "Aqueous solubility of the compound in […]", "type": "physicochemical"}, "[12]": {"assay": "AUClast in Sprague-Dawley rat at 10 mg/kg, po", "type": "ADME, organism-based", "set-up": "time 0 - last, dose 10 mg/kg, route oral", "conditions": "plasma", "in_short": "as §2"}, "[13]": {"assay": "Cmax in Sprague-Dawley rat at 10 mg/kg, po", "type": "ADME, organism-based", "set-up": "dose 10 mg/kg, route oral", "conditions": "in vivo", "in_short": "as §2"}, "[14]": {"target": "Cytochrome P450 3A4 (Homo sapiens, UniProt P08684)", "sequence (P08684 whole entry)": "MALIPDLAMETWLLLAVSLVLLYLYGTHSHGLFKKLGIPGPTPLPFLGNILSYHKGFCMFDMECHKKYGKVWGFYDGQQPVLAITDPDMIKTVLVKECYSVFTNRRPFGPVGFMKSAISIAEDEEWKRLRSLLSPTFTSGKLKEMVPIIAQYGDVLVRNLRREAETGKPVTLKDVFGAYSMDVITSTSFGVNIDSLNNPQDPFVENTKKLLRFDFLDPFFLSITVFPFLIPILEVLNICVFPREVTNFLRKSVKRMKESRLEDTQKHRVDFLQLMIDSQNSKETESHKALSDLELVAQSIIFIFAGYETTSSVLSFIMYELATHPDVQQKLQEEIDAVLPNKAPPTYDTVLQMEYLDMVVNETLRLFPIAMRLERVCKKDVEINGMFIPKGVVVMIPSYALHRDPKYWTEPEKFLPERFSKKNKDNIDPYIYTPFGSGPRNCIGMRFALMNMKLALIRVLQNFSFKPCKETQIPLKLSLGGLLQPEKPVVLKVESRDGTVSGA", "assay": "Inhibition of human recombinant CYP3A4", "type": "ADME"}, "[15]": {"assay": "Clearance in Sprague-Dawley rat at 2 mg/kg, iv and 10 mg/kg, po", "type": "ADME, organism-based", "conditions": "in vivo", "in_short": "(§3)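 Male SPF Sprague-Dawley rats (~250 g), n=4, vehicle 20% HPBCD at pH 4.5. Dosing was 2.0 mg/kg iv into the jugular vein, with blood taken at 7 and 20 min and 1, 2, 4, 8 and 24 h. Oral arm was 10 mg/kg by gastric intubation. Parameters came from each animal's plasma profile.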"}, "[16]": {"target": "5-hydroxytryptamine receptor 7 (Homo sapiens) (UniProt P34969)", "sequence (P34969 whole entry)": "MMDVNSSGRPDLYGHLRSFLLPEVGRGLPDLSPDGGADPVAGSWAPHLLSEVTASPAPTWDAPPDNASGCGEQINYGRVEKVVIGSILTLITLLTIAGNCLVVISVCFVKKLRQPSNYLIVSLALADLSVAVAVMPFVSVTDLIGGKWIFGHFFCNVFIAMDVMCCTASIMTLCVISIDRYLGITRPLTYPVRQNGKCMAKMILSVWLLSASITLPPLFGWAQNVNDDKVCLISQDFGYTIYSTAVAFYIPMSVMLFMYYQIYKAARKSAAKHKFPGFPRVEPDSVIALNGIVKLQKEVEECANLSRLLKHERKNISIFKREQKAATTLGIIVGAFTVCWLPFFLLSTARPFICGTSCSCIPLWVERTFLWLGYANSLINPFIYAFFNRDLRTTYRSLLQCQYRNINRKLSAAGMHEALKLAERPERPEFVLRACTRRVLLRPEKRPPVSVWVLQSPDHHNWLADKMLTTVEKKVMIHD", "assay": "Inhibition of 5HT7 at 10 uM"}, "[17]": {"target": "T2, 5-hydroxytryptamine receptor 1A (Homo sapiens) (UniProt P08908)", "T2 sequence (whole entry)": "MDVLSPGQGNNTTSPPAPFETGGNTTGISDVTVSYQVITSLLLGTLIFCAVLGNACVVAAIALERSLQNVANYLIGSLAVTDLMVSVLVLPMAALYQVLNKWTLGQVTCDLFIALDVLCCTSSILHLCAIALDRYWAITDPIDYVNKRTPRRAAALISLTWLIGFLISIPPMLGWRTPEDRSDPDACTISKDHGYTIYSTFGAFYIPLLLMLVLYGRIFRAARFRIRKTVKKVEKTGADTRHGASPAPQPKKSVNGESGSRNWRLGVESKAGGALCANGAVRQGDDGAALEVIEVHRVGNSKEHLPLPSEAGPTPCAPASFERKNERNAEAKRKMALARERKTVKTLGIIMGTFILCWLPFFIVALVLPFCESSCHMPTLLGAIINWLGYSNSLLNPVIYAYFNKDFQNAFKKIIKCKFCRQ", "assay": "Inhibition of 5HT1A at 10 uM"}, "[18]": {"assay": "Aqueous solubility of the compound in water", "type": "physicochemical"}, "[19]": {"assay": "Volume of distribution in Sprague-Dawley rat at 2 mg/kg, iv and 10 mg/kg, po", "type": "ADME, organism-based", "conditions": "in vivo", "in_short": "as §3"}, "[20]": {"assay": "Metabolic stability in human liver microsomes after 10 mins", "type": "ADME, Microsome", "conditions": "read-out: Stability"}, "[21]": {"target": "Cytochrome P450 2C9 (Homo sapiens, UniProt P11712)", "sequence (P11712 whole entry)": "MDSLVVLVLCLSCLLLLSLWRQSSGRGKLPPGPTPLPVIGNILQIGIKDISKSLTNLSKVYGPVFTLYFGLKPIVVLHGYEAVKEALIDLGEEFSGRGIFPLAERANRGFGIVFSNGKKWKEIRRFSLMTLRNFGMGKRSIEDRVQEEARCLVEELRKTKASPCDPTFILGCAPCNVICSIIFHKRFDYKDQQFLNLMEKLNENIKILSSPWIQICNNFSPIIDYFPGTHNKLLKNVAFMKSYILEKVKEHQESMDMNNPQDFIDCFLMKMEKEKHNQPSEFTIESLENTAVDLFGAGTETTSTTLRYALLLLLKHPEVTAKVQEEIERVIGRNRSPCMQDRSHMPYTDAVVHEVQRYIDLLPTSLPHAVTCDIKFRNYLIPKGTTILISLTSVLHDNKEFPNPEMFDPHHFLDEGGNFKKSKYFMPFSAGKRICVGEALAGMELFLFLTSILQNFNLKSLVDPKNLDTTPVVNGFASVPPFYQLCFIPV", "assay": "Inhibition of human recombinant CYP2C9", "type": "ADME"}, "[22]": {"assay": "Permeability from basolateral to apical side of human Caco-2 cells", "type": "ADME, cell-based", "in_short": "as §1"}}, "data": [{"smiles": "CSc1nn(-c2ccccc2)c2cc(NC(=O)C3CCNCC3)ccc12", "values": [{"measurement": "inhibition", "setting": "[1]", "result": 99, "unit": "%"}, {"measurement": "solubility", "setting": "[2]", "result": 45.2, "unit": "µM"}, {"measurement": "remaining at 10 min", "setting": "[3]", "result": 95, "unit": "%"}, {"measurement": "Papp A→B", "setting": "[4]", "result": 1.65, "unit": "×10⁻⁶ cm/s"}, {"measurement": "solubility", "setting": "[5]", "result": 35.3, "unit": "µM"}, {"measurement": "IC50", "setting": "[6]", "result": "> 10", "unit": "µM"}, {"measurement": "IC50", "setting": "[7]", "result": "> 10", "unit": "µM"}, {"measurement": "bioavailability", "setting": "[8]", "result": 75.4, "unit": "%"}, {"measurement": "inhibition", "setting": "[9]", "result": 91, "unit": "%"}, {"measurement": "IC50", "setting": "[10]", "result": "> 10", "unit": "µM"}, {"measurement": "solubility", "setting": "[11]", "result": 40, "unit": "µM"}, {"measurement": "AUC(0-t)", "setting": "[12]", "result": 9030, "unit": "ng·h/mL"}, {"measurement": "Cmax", "setting": "[13]", "result": 529, "unit": "ng/mL"}, {"measurement": "IC50", "setting": "[14]", "result": "> 10", "unit": "µM"}, {"measurement": "clearance", "setting": "[15]", "result": 11.6, "unit": "mL/min/kg"}, {"measurement": "inhibition", "setting": "[16]", "result": 95, "unit": "%"}, {"measurement": "inhibition", "setting": "[17]", "result": 83, "unit": "%"}, {"measurement": "solubility", "setting": "[18]", "result": 40.7, "unit": "µM"}, {"measurement": "Vd", "setting": "[19]", "result": 8.53, "unit": "L/kg"}, {"measurement": "remaining at 10 min", "setting": "[20]", "result": 96, "unit": "%"}, {"measurement": "IC50", "setting": "[21]", "result": "> 10", "unit": "µM"}, {"measurement": "Papp B→A", "setting": "[22]", "result": 9.47, "unit": "×10⁻⁶ cm/s"}]}]}
